According to BindingDB's records for doi:10.1016/j.bmcl.2005.08.013 (Kosan Biosciences, 2005):
pKd: −log10 of the molar value.

target: Heat shock protein HSP 90-alpha (Homo sapiens, UniProt P07900); assay: Binding affinity for human heat shock protein 90 in scintillation proximity assay
Summary of the method: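 Purified full-length human Hsp90 was used as the target protein. Binding was measured by scintillation proximity assay.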

pKd, < 4.00:
CO[C@H]1C=CC=C(C)C(=O)Nc2cc(O)c(N=CCN(C)C)c(c2O)C[C@@H](C)C[C@H](OC)[C@H](O)[C@@H](C)/C=C(\C)[C@@H]1OC(=O)c1ccc[nH]1 [1H-Pyrrole-2-carboxylic acid (E)-(8R,10R,15S,20S)-19-(2-dimethylamino-ethylamino)-13-(S)-hydroxy-8,14-dimethoxy-4,12,16-trimethyl-10-(S)-methyl-3,20,22-trioxo-2-aza-bicyclo[16.3.1]docosa-1(21),4,6,10,18-pentaen-9-yl ester]
CO[C@H]1C=CC=C(C)C(=O)Nc2cc(O)c(N=CCN(C)C)c(c2O)C[C@@H](C)C[C@H](OC)[C@H](O)[C@@H](C)/C=C(\C)[C@@H]1OC(=O)c1cnc[nH]1 [3H-Imidazole-4-carboxylic acid (E)-(8R,10R,15S,20S)-19-(2-dimethylamino-ethylamino)-13-(S)-hydroxy-8,14-dimethoxy-4,12,16-trimethyl-10-(S)-methyl-3,20,22-trioxo-2-aza-bicyclo[16.3.1]docosa-1(21),4,6,10,18-pentaen-9-yl ester]
CO[C@H]1C=CC=C(C)C(=O)Nc2cc(O)c(N=CCN(C)C)c(c2O)C[C@@H](C)C[C@H](OC)[C@H](O)[C@@H](C)/C=C(\C)[C@@H]1OC(=O)NCCN(C)C [(2-Dimethylamino-ethyl)-carbamic acid (4E,6Z)-(13S,14S,17R,19S)-19-(2-dimethylamino-ethylamino)-13-(S)-hydroxy-8,14-dimethoxy-4,12,16-trimethyl-10-(R)-methyl-3,20,22-trioxo-2-aza-bicyclo[16.3.1]docosa-1(21),4,6,10,18-pentaen-9-yl ester]
CO[C@H]1C=CC=C(C)C(=O)Nc2cc(O)c(N=CCN(C)C)c(c2O)C[C@@H](C)C[C@H](OC)[C@H](O)[C@@H](C)/C=C(\C)[C@@H]1OC(=O)NCCO [(2-Hydroxy-ethyl)-carbamic acid (4E,6Z)-(13S,14S,17R,19S)-19-(2-dimethylamino-ethylamino)-13-(S)-hydroxy-8,14-dimethoxy-4,12,16-trimethyl-10-(R)-methyl-3,20,22-trioxo-2-aza-bicyclo[16.3.1]docosa-1(21),4,6,10,18-pentaen-9-yl ester]
CO[C@H]1C=CC=C(C)C(=O)Nc2cc(O)c(N=CCN(C)C)c(c2O)C[C@@H](C)C[C@H](OC)[C@H](O)[C@@H](C)/C=C(\C)[C@@H]1OC(=O)NCC(N)=O [Carbamoylmethyl-carbamic acid (4E,6Z)-(13S,14S,17R,19S)-19-(2-dimethylamino-ethylamino)-13-(S)-hydroxy-8,14-dimethoxy-4,12,16-trimethyl-10-(R)-methyl-3,20,22-trioxo-2-aza-bicyclo[16.3.1]docosa-1(21),4,6,10,18-pentaen-9-yl ester]
CONC(=O)O[C@H]1/C(C)=C/[C@H](C)[C@@H](O)[C@@H](OC)C[C@H](C)Cc2c(O)c(cc(O)c2N=CCN(C)C)NC(=O)C(C)=CC=C[C@@H]1OC [Geldanamycin derivative]
CO[C@H]1C=CC=C(C)C(=O)Nc2cc(O)c(N3CCC3)c(c2O)C=C(C)C[C@H](OC)[C@H](O)[C@@H](C)/C=C(\C)[C@@H]1OC(=O)NO [Geldanamycin derivative]
CO[C@H]1C=CC=C(C)C(=O)Nc2cc(O)c(N=CCF)c(c2O)C[C@@H](C)C[C@H](OC)[C@H](O)[C@@H](C)/C=C(\C)[C@@H]1OC(=O)NO [Geldanamycin derivative]
CO[C@H]1C=CC=C(C)C(=O)Nc2cc(O)c(N=CCN(C)C)c(c2O)C[C@@H](C)C[C@H](OC)[C@H](O)[C@@H](C)/C=C(\C)[C@@H]1OC(=O)NN [Hydrazinecarboxylic acid (4E,6Z)-(13S,14S,17R,19S)-19-(2-dimethylamino-ethylamino)-13-(S)-hydroxy-8,14-dimethoxy-4,12,16-trimethyl-10-(R)-methyl-3,20,22-trioxo-2-aza-bicyclo[16.3.1]docosa-1(21),4,6,10,18-pentaen-9-yl ester]
CO[C@H]1C=CC=C(C)C(=O)Nc2cc(O)c(N=CCF)c(c2O)C[C@@H](C)C[C@H](OC)[C@H](O)[C@@H](C)/C=C(\C)[C@@H]1OC(=O)NN [Hydrazinecarboxylic acid (4E,6Z)-(13S,14S,17R,19S)-19-(2-fluoro-ethylamino)-13-(S)-hydroxy-8,14-dimethoxy-4,12,16-trimethyl-10-(R)-methyl-3,20,22-trioxo-2-aza-bicyclo[16.3.1]docosa-1(21),4,6,10,18-pentaen-9-yl ester]
CO[C@H]1C=CC=C(C)C(=O)Nc2cc(O)c(N3CCC3)c(c2O)C=C(C)C[C@H](OC)[C@H](O)[C@@H](C)/C=C(\C)[C@@H]1OC(=O)NN [Hydrazinecarboxylic acid (4E,6Z)-(13S,14S,17R,19S)-19-azetidin-1-yl-13-(S)-hydroxy-8,14-dimethoxy-4,12,16-trimethyl-10-(R)-methyl-3,20,22-trioxo-2-aza-bicyclo[16.3.1]docosa-1(21),4,6,10,18-pentaen-9-yl ester]
CNC(=O)O[C@H]1/C(C)=C/[C@H](C)[C@@H](O)[C@@H](OC)C[C@H](C)Cc2c(O)c(cc(O)c2N=CCN(C)C)NC(=O)C(C)=CC=C[C@@H]1OC [Methyl-carbamic acid (4E,6Z)-(13S,14S,17R,19S)-19-(2-dimethylamino-ethylamino)-13-(S)-hydroxy-8,14-dimethoxy-4,12,16-trimethyl-10-(R)-methyl-3,20,22-trioxo-2-aza-bicyclo[16.3.1]docosa-1(21),4,6,10,18-pentaen-9-yl ester]
CO[C@H]1C=CC=C(C)C(=O)Nc2cc(O)c(N=CCN(C)C)c(c2O)C[C@@H](C)C[C@H](OC)[C@H](O)[C@@H](C)/C=C(\C)[C@@H]1OC(=O)N(C)N [N-Methyl-hydrazinecarboxylic acid (4E,6Z)-(13S,14S,17R,19S)-19-(2-dimethylamino-ethylamino)-13-(S)-hydroxy-8,14-dimethoxy-4,12,16-trimethyl-10-(R)-methyl-3,20,22-trioxo-2-aza-bicyclo[16.3.1]docosa-1(21),4,6,10,18-pentaen-9-yl ester]
